The source of these data is ChEMBL document CHEMBL4364267, “Hydrogen sulfide donating ent-kaurane and spirolactone-type 6,7-seco-ent-kaurane derivatives: Design, synthesis and antiproliferative properties” (Eur J Med Chem, 2019).

In assay [1] the test system is Bel-7402. The experiment in a line: Induction of apoptosis in human Bel7402 cells assessed as late apoptotic cells at 0.45 uM after 48 hrs by Annexin V-FITC/propidium iodide staining based flow cytometry (reference value: 0.68%). The class given is functional. The method in brief:
(§1)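 Bel-7402 cells in 6-well plates treated with 0, 0.45, 0.90 or 1.80 μM, washed twice with PBS and resuspended in annexin V binding buffer. Stained with annexin V-FITC and PI for 15 min at room temperature in the dark, then analysed by flow cytometry. Methods state 24 h exposure; the figure legend states 48 h.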
On the technique in general: Flow cytometry measures light scatter and fluorescence of single cells or particles in a stream.

Assay [2] deals with Bel-7402. The experiment in a line: Induction of apoptosis in human Bel7402 cells assessed as viable cells at 0.45 uM after 48 hrs by Annexin V-FITC/propidium iodide staining based flow cytometry (reference value: 97.22%). Format: functional. Particulars: Bel-7402, 48 h, read-out: Activity. The method in brief: as §1
A further assay deals with L02. The experiment in a line: Cytotoxicity against human L02 cells assessed as reduction in cell viability after 72 hrs by MTT assay. Format: cell-based. Particulars: L02, 72 h. An outline of the steps:
(§2)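 MTT assay over 72 h, compounds at 64, 16, 4, 1, 0.25, 0.0625 and 0.015625 μM. MTT solution (5 mg/mL) and DMSO added afterwards, 10 min at room temperature, absorbance read at 490 nm. IC50 calculated as the mean ± SD of three independent experiments.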
A general note: Tetrazolium dyes change colour on reduction, which living cells bring about.

For assay [3], the system named is Bel-7402. Nature of the assay: Induction of mitochondrial membrane potential loss in human Bel7402 cells assessed as cell population with intact mitochondrial membrane potential at 1.80 uM after 48 hrs by JC1 staining-based flow cytometry analysis (reference value: 98.67%). The class given is functional. An outline of the steps:
(§3)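 Bel-7402 cells in 6-well plates exposed for 48 h to 0, 0.45, 0.90 or 1.80 μM, DMSO as vehicle. Washed with PBS and stained with JC-1 at room temperature in the dark. Cells with collapsed membrane potential counted by flow cytometry.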

A further assay concerns A549. The experiment in a line: Antiproliferative activity against human A549 cells assessed as reduction in cell viability after 72 hrs by MTT assay. Format: functional, cell-based. Particulars: A549, 72 h. The method in brief: as §2
Assay [4] relates to Bel-7402. The experiment in a line: Induction of apoptosis in human Bel7402 cells assessed as increase in cleaved caspase-3 expression at 0.90 to 1.80 uM after 48 hrs by Western blot analysis. Format: functional, cell-based. On the technique in general: A western blot detects proteins with antibodies after separation by electrophoresis.
The test system of assay [5] is Bel-7402. The experiment in a line: Induction of morphological changes in human Bel7402 cells assessed as nuclear fragmentation at 0.45 to 1.80 uM after 48 hrs by Hoechst 33258 staining-based fluorescent microscopic analysis. Format: functional, cell-based. An outline of the steps:
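Bel-7402 cells cultured 24 h in 6-well plates at 37 °C, then exposed 48 h to 0, 0.45, 0.90 or 1.80 μM. Harvested by mild trypsinization and washed twice with PBS. Stained with Hoechst 33258 (2 mg/mL) for 15 min at room temperature in the dark, washed, and viewed by fluorescence microscopy.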

For assay [6], the system named is Bel-7402. The experiment in a line: Antiproliferative activity against human Bel7402 cells assessed as reduction in cell viability after 72 hrs by MTT assay. Particulars: Bel-7402, 72 h. Format: functional, cell-based. An outline of the steps: as §2
For assay [7], the system named is Bel-7402. The experiment in a line: Cell cycle arrest in human Bel7402 cells assessed as accumulation of cells at S phase at 0.45 uM after 48 hrs by propidium iodide/RNase staining based flow cytometric analysis (reference value: 39.09%). The class given is functional.
The test system of assay [8] is Bel-7402. The experiment in a line: Induction of apoptosis in human Bel7402 cells assessed as early apoptotic cells at 1.80 uM after 48 hrs by Annexin V-FITC/propidium iodide staining based flow cytometry (reference value: 2.09%). The class given is functional. The method in brief: as §1
In assay [9] the test system is Bel-7402. Nature of the assay: Cell cycle arrest in human Bel7402 cells assessed as accumulation of cells at G1 phase at 0.45 uM after 48 hrs by propidium iodide/RNase staining based flow cytometric analysis (reference value: 30.95%). The class given is functional.
Assay [10] relates to Bel-7402. Nature of the assay: Induction of apoptosis in human Bel7402 cells assessed as increase in cytochrome C expression at 0.90 to 1.80 uM after 48 hrs by Western blot analysis. Format: functional, cell-based.
Assay [11] concerns Bel-7402. The experiment in a line: Induction of apoptosis in human Bel7402 cells assessed as viable cells at 1.80 uM after 48 hrs by Annexin V-FITC/propidium iodide staining based flow cytometry (reference value: 97.22%). Format: functional. Particulars: Bel-7402, 48 h, read-out: Activity. An outline of the steps:
as §1

In assay [12] the test system is Bel-7402. Nature of the assay: Induction of apoptosis in human Bel7402 cells assessed as reduction in Bcl-xl expression at 0.90 to 1.80 uM after 48 hrs by Western blot analysis. The class given is functional, cell-based.
Assay [13] relates to Bel-7402. The experiment in a line: Induction of mitochondrial membrane potential loss in human Bel7402 cells assessed as cell population with mitochondrial membrane potential collapse at 0.45 uM after 48 hrs by JC1 staining-based flow cytometry analysis (reference value: 1.28%). The class given is functional. The method in brief: as §3
For assay [14], the system named is Bel-7402. The experiment in a line: Induction of mitochondrial membrane potential loss in human Bel7402 cells assessed as cell population with mitochondrial membrane potential collapse at 0.90 uM after 48 hrs by JC1 staining-based flow cytometry analysis (reference value: 1.28%). Format: functional. The method in brief: as §3
The next assay concerns SGC-7901. Nature of the assay: Antiproliferative activity against human SGC7901 cells assessed as reduction in cell viability after 72 hrs by MTT assay. The class given is functional, cell-based. Particulars: SGC-7901, 72 h. An outline of the steps:
as §2

Assay [15] has as its system Bel-7402. Nature of the assay: Cell cycle arrest in human Bel7402 cells assessed as accumulation of cells at G1 phase at 0.90 uM after 48 hrs by propidium iodide/RNase staining based flow cytometric analysis (reference value: 30.95%). The class given is functional.
Assay [16] concerns Bel-7402. The experiment in a line: Induction of apoptosis in human Bel7402 cells assessed as increase in Bax expression at 0.90 to 1.80 uM after 48 hrs by Western blot analysis. The class given is functional, cell-based.
Assay [17] relates to Bel-7402. The experiment in a line: Induction of apoptosis in human Bel7402 cells assessed as increase in cleaved PARP expression at 0.45 to 1.80 uM after 48 hrs by Western blot analysis. Format: functional, cell-based.
Assay [18] has as its system Bel-7402. Nature of the assay: Cell cycle arrest in human Bel7402 cells assessed as accumulation of cells at G2 phase at 1.80 uM after 48 hrs by propidium iodide/RNase staining based flow cytometric analysis (reference value: 29.97%). The class given is functional.
In assay [19] the test system is Bel-7402. Nature of the assay: Induction of mitochondrial membrane potential loss in human Bel7402 cells assessed as cell population with intact mitochondrial membrane potential at 0.45 uM after 48 hrs by JC1 staining-based flow cytometry analysis (reference value: 98.67%). The class given is functional. The method in brief: as §3
The test system of assay [20] is Bel-7402. Nature of the assay: Induction of apoptosis in human Bel7402 cells assessed as necrotic cells at 1.80 uM after 48 hrs by Annexin V-FITC/propidium iodide staining based flow cytometry (reference value: 0.01%). Format: functional. An outline of the steps:
as §1

Calls of active or inactive are those of the source. The calls are words filed in the database; no cut-off is given here.

As usually defined, the IC50 is the concentration that inhibits the measured activity by half. As for `C=C1C(=O)[C@@]23C(=O)OC[C@]4(C(=O)CCC(C)(C)[C@H]4C=O)[C@@H]2CC[C@@H]1[C@H]3OC(=O)CCCC(=O)Oc1ccc(-c2cc(=S)ss2)cc1`, the Activity in the assay with Bel-7402 [1] is reported as 7.73%; with Bel-7402 [3] it was 41.23%; in the assay on Bel-7402 [7], 40.42%; in the assay on Bel-7402 [8] it was 18.68%; in the assay with Bel-7402 [9], 37.37%; in the assay on Bel-7402 [13] it was 18.48%. For the same molecule, the Activity in the assay with Bel-7402 [14] worked out at 30.96%; in the assay with Bel-7402 [15], 42.3%; with Bel-7402 [18], 15.91%; with Bel-7402 [19], 81.5%; with Bel-7402 [20], 1.05%. Also, the viability at 0.45 µM with Bel-7402 [2] was 82.2%. Moreover, the concentration for half-maximal inhibition (IC50) came out at 20.8 µM in the assay with L02, 5.21 µM in the assay with A549, 0.88 µM in the assay with Bel-7402 [6] and 4.36 µM with SGC-7901. Also, the result with Bel-7402 [4], with Bel-7402 [5], in the assay on Bel-7402 [10], with Bel-7402 [12], in the assay on Bel-7402 [16] and in the assay with Bel-7402 [17] was Active. Also, in the assay with Bel-7402 [11], the viability at 1.8 µM was 43.6%.
